{"source": "ChEMBL document CHEMBL5705899", "about": "(Biochem J, 2014)", "key": {"[1]": {"biological_target": "Protein-tyrosine kinase 2-beta (Homo sapiens) (UniProt Q14289)", "experiment": "Inhibition of human PYK2 at 1 uM using polyEY as substrate in presence of 33P-ATP by ProQinase assay"}, "[2]": {"biological_target": "Ephrin type-B receptor 2 (Homo sapiens) (UniProt P29323)", "experiment": "Inhibition of recombinant human N-terminal His6-tagged EPHB2 (560 to 987 residues) expressed in baculovirus infected Sf21 cells assessed as remaining activity at 1 uM using Poly (Glu,Tyr) as substrate incubated for 30 mins in presence of [gamma-33P]ATP by filter binding method relative to control"}, "[3]": {"biological_target": "Tyrosine-protein kinase ZAP-70 (Homo sapiens) (UniProt P43403)", "experiment": "Inhibition of human ZAP70 at 1 uM using polyEY as substrate in presence of 33P-ATP by ProQinase assay"}, "[4]": {"biological_target": "Protein kinase C zeta type (Homo sapiens) (UniProt Q05513)", "experiment": "Inhibition of human PKCzeta at 1 uM using 3xChocktide-PKC as substrate in presence of 33P-ATP by ProQinase assay"}, "[5]": {"biological_target": "Phosphatidylinositol 4,5-bisphosphate 3-kinase catalytic subunit alpha isoform (Homo sapiens, UniProt P42336)", "sequence (P42336 whole entry, canonical isoform)": "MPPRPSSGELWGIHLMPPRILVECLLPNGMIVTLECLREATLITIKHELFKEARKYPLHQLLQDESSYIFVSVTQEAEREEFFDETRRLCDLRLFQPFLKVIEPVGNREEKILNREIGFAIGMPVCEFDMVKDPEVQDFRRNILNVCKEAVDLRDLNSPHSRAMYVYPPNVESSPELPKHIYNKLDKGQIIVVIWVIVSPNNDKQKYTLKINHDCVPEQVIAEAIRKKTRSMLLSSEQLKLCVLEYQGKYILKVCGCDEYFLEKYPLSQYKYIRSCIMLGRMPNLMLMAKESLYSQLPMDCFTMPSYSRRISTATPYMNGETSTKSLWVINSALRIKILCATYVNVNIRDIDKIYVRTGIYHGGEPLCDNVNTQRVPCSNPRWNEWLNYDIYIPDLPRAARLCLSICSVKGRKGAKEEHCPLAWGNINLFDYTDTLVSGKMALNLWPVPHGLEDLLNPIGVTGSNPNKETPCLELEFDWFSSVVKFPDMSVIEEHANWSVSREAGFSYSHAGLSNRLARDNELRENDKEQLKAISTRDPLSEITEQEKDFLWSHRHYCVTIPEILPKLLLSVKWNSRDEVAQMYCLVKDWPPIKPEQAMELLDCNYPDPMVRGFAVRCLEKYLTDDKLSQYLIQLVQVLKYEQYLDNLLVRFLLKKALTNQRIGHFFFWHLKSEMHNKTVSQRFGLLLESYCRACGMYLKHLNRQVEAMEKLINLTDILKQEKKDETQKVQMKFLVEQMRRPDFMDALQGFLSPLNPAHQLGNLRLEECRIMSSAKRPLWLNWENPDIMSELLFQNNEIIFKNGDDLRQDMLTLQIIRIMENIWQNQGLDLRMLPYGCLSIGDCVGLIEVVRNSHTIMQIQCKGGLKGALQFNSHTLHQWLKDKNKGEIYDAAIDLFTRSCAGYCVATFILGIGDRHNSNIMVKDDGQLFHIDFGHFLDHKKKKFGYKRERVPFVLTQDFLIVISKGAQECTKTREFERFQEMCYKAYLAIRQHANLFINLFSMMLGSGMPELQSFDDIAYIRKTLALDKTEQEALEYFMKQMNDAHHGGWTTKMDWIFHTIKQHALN", "experiment": "Inhibition of PI3Kalpha (unknown origin) using PtdIns(4,5)P2 as substrate preincubated for 20 mins followed by substrate addition and measured after 80 mins by Kinase-Glo assay", "summary_of_the_method": "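PIK3CA at 20 nM in 50 mM Tris/HCl pH 7.4, 0.05% CHAPSO, 10 mM MgCl2 and 2.1 mM DTT was pre-incubated with inhibitor at varying concentrations for 20 min. Then 80 μM PtdIns(4,5)P2 and 8 μM ATP (below apparent Km) were added, with 2% DMSO final. The reaction ran 80 min at ambient temperature, followed by Kinase-Glo Plus for 20 min and a luminescence read.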"}, "[6]": {"biological_target": "Maternal embryonic leucine zipper kinase (Homo sapiens) (UniProt Q14680)", "experiment": "Inhibition of recombinant human N-terminal GST/C-terminal His6-tagged MELK (2 to 651 residues) expressed in Escherichia coli assessed as remaining activity at 1 uM using KKLNRTLSFAEPG as substrate incubated for 30 mins in presence of [gamma-33P]ATP by filter binding method relative to control"}, "[7]": {"biological_target": "Inhibitor of nuclear factor kappa-B kinase subunit beta (Homo sapiens) (UniProt O14920)", "sequence (O14920 whole entry)": "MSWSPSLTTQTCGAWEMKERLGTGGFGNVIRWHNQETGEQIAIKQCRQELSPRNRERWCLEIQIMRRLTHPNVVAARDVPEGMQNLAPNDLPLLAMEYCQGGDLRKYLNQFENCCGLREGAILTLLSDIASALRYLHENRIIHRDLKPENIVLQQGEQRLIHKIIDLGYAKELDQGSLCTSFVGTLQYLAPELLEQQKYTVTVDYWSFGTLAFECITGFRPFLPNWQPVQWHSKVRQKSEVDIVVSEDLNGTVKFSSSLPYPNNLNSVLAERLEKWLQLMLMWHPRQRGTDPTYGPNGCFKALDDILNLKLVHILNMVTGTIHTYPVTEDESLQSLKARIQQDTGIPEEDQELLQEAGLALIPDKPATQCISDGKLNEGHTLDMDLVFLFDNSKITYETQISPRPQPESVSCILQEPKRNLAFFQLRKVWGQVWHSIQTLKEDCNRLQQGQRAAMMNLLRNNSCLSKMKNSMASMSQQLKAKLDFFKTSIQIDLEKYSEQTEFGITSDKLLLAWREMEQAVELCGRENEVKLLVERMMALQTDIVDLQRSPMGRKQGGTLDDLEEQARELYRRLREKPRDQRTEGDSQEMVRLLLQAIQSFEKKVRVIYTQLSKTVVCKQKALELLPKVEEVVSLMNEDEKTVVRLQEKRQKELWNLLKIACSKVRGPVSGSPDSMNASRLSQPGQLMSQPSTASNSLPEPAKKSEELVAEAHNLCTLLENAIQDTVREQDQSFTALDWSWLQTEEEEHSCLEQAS", "experiment": "Inhibition of human IKKbeta at 1 uM using RBER-CHKtide as substrate in presence of 33P-ATP by ProQinase assay"}, "[8]": {"biological_target": "Vascular endothelial growth factor receptor 1 (Homo sapiens) (UniProt P17948)", "experiment": "Inhibition of recombinant human N-terminal GST-tagged VEGFR1 (784 to 1338 residues) expressed in baculovirus infected Sf21 cells assessed as remaining activity at 1 uM using KKKSPGEYVNIEFG as substrate incubated for 30 mins in presence of [gamma-33P]ATP by filter binding method relative to control"}, "[9]": {"biological_target": "TGF-beta receptor type-2 (Homo sapiens) (UniProt P37173)", "experiment": "Inhibition of human TGFBR2 at 1 uM using RB-S6P as substrate in presence of 33P-ATP by ProQinase assay"}, "[10]": {"biological_target": "Eukaryotic elongation factor 2 kinase (Homo sapiens) (UniProt O00418)", "sequence (O00418 whole entry, the tested form may be a part)": "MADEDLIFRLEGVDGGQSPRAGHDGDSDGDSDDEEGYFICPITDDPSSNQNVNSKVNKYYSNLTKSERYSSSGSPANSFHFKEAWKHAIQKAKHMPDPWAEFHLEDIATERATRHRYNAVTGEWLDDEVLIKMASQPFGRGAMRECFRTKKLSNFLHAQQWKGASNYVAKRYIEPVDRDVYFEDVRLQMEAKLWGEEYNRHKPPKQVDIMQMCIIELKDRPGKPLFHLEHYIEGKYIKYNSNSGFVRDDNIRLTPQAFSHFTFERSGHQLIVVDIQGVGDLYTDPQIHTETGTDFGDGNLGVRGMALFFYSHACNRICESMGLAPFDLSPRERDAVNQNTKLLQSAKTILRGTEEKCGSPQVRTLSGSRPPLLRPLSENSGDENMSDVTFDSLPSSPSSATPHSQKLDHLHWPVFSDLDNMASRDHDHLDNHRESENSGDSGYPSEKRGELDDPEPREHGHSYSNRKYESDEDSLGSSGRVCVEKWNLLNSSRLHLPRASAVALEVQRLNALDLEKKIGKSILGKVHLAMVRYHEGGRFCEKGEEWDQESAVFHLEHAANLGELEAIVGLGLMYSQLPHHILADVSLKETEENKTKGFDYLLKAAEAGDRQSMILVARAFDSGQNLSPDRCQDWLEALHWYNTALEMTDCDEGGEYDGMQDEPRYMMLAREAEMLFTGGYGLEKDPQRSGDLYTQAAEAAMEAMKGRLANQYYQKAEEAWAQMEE", "experiment": "Inhibition of human EEF2K at 1 uM using RBER-GSK3 as substrate in presence of 33P-ATP by ProQinase assay"}, "[11]": {"biological_target": "Phosphatidylinositol 3-kinase C2 domain-containing subunit gamma (Homo sapiens, UniProt O75747)", "experiment": "Inhibition of human PIK3C2G using PIP2/PS as substrate by ADP-Glo assay"}, "[12]": {"biological_target": "Mitogen-activated protein kinase 7 (Homo sapiens) (UniProt Q13164)", "experiment": "(§1) Inhibition of recombinant human N-terminal His6-tagged ERK5 (1 to 816 residues) expressed in baculovirus infected Sf21 cells assessed as remaining activity at 1 uM using MBP as substrate incubated for 30 mins in presence of [gamma-33P]ATP by filter binding method relative to control"}, "[13]": {"biological_target": "MAP/microtubule affinity-regulating kinase 4 (Homo sapiens) (UniProt Q96L34)", "sequence (Q96L34 whole entry)": "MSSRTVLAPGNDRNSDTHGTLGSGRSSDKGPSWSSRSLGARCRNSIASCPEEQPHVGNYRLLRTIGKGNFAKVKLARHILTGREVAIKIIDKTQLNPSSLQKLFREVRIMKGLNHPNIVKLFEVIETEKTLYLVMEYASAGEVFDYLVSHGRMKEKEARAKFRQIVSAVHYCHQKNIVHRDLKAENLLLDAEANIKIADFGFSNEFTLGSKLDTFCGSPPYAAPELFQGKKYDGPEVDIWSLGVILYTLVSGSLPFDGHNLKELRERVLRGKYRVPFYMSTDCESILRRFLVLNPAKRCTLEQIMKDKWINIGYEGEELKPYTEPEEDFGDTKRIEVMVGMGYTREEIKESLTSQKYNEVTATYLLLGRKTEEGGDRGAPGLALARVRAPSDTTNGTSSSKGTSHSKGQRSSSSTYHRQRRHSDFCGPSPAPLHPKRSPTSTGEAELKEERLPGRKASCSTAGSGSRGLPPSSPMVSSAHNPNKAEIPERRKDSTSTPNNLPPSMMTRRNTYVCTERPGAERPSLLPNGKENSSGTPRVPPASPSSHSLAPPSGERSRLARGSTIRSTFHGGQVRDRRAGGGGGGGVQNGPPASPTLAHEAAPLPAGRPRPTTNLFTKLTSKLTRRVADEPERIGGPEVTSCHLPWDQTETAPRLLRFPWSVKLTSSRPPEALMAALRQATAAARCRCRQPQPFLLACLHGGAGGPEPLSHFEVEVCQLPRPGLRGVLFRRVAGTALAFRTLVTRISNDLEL", "experiment": "as §1, with “MARK4 (2” for “ERK5 (1”, “752” for “816”, “KKKVSRSGLYRSPSMPENLNRPR” for “MBP”"}, "[14]": {"biological_target": "cAMP-dependent protein kinase catalytic subunit alpha (Homo sapiens) (UniProt P17612)", "experiment": "Inhibition of human PKACalpha at 1 uM using bio-4xCHKT as substrate in presence of 33P-ATP by ProQinase assay"}, "[15]": {"biological_target": "Interferon-induced, double-stranded RNA-activated protein kinase (Homo sapiens) (UniProt P19525)", "sequence (P19525 whole entry)": "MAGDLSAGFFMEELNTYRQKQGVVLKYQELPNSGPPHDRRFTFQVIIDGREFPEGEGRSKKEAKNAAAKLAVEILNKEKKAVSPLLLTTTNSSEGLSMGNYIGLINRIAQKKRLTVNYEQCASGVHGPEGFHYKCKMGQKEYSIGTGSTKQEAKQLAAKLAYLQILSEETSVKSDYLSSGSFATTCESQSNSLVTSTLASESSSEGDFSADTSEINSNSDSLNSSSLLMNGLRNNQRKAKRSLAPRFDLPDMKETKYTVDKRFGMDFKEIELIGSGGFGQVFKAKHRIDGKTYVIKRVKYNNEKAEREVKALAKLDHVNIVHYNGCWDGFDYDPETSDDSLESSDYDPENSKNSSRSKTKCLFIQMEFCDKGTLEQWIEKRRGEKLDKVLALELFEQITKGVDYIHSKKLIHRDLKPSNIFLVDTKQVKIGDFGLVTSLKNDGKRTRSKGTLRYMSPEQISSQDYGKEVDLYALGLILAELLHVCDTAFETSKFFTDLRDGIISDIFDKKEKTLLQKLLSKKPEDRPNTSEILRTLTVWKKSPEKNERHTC", "experiment": "Inhibition of human EIF2AK2 at 1 uM using RB-CTF as substrate in presence of 33P-ATP by ProQinase assay"}, "[16]": {"biological_target": "Calcium/calmodulin-dependent protein kinase kinase 2 (Homo sapiens) (UniProt Q96RR4)", "experiment": "Inhibition of recombinant human N-terminal GST-tagged CAMKKbeta (1 to 541 residues) expressed in Escherichia coli assessed as remaining activity at 1 uM using DGEFLRTSCGSPNYAARRR as substrate incubated for 30 mins in presence of [gamma-33P]ATP by filter binding method relative to control"}, "[17]": {"biological_target": "Eukaryotic elongation factor 2 kinase (Homo sapiens) (UniProt O00418)", "experiment": "Inhibition of recombinant human N-terminal GST-tagged EF2K (2 to 725 residues) expressed in Escherichia coli assessed as remaining activity at 1 uM using RKKFGESKTKTKEFL as substrate incubated for 30 mins in presence of [gamma-33P]ATP by filter binding method relative to control"}, "[18]": {"biological_target": "Homeodomain-interacting protein kinase 1 (Homo sapiens) (UniProt Q86Z02)", "sequence (Q86Z02 whole entry, looked up, the tested form may be a part)": "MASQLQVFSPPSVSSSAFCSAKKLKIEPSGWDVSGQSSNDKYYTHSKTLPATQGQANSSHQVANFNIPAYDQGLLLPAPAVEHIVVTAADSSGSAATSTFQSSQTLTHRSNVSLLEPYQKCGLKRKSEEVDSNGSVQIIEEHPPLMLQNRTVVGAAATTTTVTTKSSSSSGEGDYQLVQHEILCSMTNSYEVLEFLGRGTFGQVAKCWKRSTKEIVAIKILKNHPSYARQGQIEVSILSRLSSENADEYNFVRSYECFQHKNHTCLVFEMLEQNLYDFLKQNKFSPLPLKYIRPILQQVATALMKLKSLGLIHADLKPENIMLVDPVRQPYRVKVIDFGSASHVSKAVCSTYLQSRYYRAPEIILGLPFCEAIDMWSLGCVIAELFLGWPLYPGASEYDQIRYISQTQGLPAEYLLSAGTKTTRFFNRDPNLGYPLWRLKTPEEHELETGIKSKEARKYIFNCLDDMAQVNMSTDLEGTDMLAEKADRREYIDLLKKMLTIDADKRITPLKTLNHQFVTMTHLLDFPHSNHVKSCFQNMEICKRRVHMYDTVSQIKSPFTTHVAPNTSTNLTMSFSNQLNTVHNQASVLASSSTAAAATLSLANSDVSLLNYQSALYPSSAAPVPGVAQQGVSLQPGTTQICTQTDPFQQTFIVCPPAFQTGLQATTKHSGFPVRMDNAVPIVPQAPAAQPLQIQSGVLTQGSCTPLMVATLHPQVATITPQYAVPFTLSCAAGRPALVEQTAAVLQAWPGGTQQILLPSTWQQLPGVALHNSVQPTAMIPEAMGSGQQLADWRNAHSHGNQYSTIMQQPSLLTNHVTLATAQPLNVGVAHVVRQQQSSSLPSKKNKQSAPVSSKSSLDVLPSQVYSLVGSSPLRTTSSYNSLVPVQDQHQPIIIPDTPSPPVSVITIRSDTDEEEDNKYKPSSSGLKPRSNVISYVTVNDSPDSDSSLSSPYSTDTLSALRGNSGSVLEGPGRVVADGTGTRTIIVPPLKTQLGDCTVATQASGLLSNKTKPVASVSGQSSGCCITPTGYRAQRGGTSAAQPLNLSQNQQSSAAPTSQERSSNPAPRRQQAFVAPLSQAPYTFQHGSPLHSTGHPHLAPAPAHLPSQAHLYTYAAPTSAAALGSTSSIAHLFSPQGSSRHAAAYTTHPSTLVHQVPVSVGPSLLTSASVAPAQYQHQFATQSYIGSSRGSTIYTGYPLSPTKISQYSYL", "experiment": "Inhibition of recombinant human N-terminal GST-tagged HIPK1 (158 to 555 residues) expressed in Escherichia coli assessed as remaining activity at 1 uM using MBP as substrate incubated for 30 mins in presence of [gamma-33P]ATP by filter binding method relative to control"}}, "note": "Active and inactive are the calls of the source. No cut-off for these calls is given here.", "data": [{"smiles": "CC(C)(O)CNc1ncc(-c2ccnc(Nc3ccnc(Cl)c3)n2)c(CC2CC2)n1", "values": [{"measurement": "inhibition", "setting": "[1]", "value": "inactive"}, {"measurement": "Activity", "setting": "[2]", "value": 109, "unit": "%"}, {"measurement": "inhibition", "setting": "[3]", "value": "inactive"}, {"measurement": "inhibition", "setting": "[4]", "value": "inactive"}, {"measurement": "IC50", "setting": "[5]", "value": 8.04, "unit": "µM"}, {"measurement": "Activity", "setting": "[6]", "value": 108, "unit": "%"}, {"measurement": "inhibition", "setting": "[7]", "value": "inactive"}, {"measurement": "Activity", "setting": "[8]", "value": 113, "unit": "%"}, {"measurement": "inhibition", "setting": "[9]", "value": "inactive"}, {"measurement": "inhibition", "setting": "[10]", "value": "inactive"}, {"measurement": "IC50", "setting": "[11]", "value": "> 10", "unit": "µM"}, {"measurement": "Activity", "setting": "[12]", "value": 104, "unit": "%"}, {"measurement": "Activity", "setting": "[13]", "value": 115, "unit": "%"}, {"measurement": "inhibition", "setting": "[14]", "value": "inactive"}, {"measurement": "inhibition", "setting": "[15]", "value": "inactive"}, {"measurement": "Activity", "setting": "[16]", "value": 108, "unit": "%"}, {"measurement": "Activity", "setting": "[17]", "value": 115, "unit": "%"}, {"measurement": "Activity", "setting": "[18]", "value": 108, "unit": "%"}]}]}
